These results are taken from paper PMC4330091 (Bioorganic & medicinal chemistry, 2014).

A word on the IC50: it is the concentration that inhibits the measured activity by half.

For series [1], the system named is MCF-7 breast cancer cell line. The following applies: cited from earlier work; for IC50: read-out: IC50, MCF-7, MTT assay, 72 h drug exposure.
The subject of series [2] is HT-29 colon cancer cell line. The following applies: read-out: IC50, HT-29; MTT assay, 72 h drug exposure; cited from earlier work. Background: Tetrazolium dyes change colour on reduction, which living cells bring about.
In series [3] the test system is MCF-7 cells. The series can be described thus: Cytokinesis-block micronucleus assay. The following applies: for % Binucleated cells (Mitotic rate) / Micronucleus (MNi) (mean ± SD): 72 h treatment; for % Binucleated cells (Mitotic rate): MCF-7, mean (SD); for Micronucleus (MNi) (mean ± SD): micronucleated cells in 500 binucleated MCF-7 cells; for increase in micronucleus forming activity compared to control (untreated cells): MCF-7.

Series [4] has as its system MCF-7 breast cancer cell line. In words: MTT anti-proliferative assay on MCF-7. Particulars: read-out: IC50, MCF-7. It counts as cell-based, human.
Series [5] deals with MCF-10A non-tumorigenic human breast epithelial cell line. In words: MTT anti-proliferative assay on MCF-10A. It counts as cell-based. Particulars: read-out: IC50, MCF-10A.
For series [6], the system named is HT-29 colon cancer cell line. In words: MTT anti-proliferative assay on HT-29. It counts as cell-based, human. The following applies: read-out: IC50, HT-29.
Series [7] in a line: Cyclic voltammetry in CH3CN. It counts as physicochemical. Particulars: 0.1 M [NBu4n]PF6, 100 mV/s, vs Ag/AgCl. The procedure, abridged: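 Test compound dissolved at 2 × 10⁻³ M in deoxygenated CH3CN with 0.1 M [NBuⁿ₄]PF₆ as supporting electrolyte; cyclic voltammograms recorded on these solutions.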
Series [8] relates to MCF-7. The series can be described thus: ROS production. It counts as cell-based, human. Particulars: MCF-7, 72 h.
The subject of series [9] is MCF-7 cells.
The subject of series [10] is MCF-10A non-tumorigenic human breast epithelial cell line. The following applies: cited from earlier work.
The conditions of series [11]: CH3CN, vs Ag/AgCl, cited from earlier work.
Series [12] concerns MCF-7 cells. The following applies: ref 35 (Yared et al.); cited from earlier work.
Where [13] appears, read: MTT assay, 72 h drug exposure, SD in parenthesis.
Where [14] appears, read: ref 13. Dalton Trans. 40 (2011) 9557–9565.
The mark [15] stands for this setting: ref 14. J. Organometal. Chem 749 (2014) 204–214.

Like-named read-outs stand apart in the source and are kept apart here. Marks after values point to notes of the source that are not given here.

Take `F[B-](F)(F)F.[Fe+3].c1cc[cH-]c1.c1cc[cH-]c1` [Ferricenium tetrafluoroborate]: the IC50 in [1] was 150 µM; in series [2], 180 µM.

For the compound `COS(C)(=O)=O` [MMS, methyl methane sulphonate], in series [3] (94.4 μM), the “% Binucleated cells (Mitotic rate)” value is reported as 28 (3) ^* % and the “Micronucleus (MNi) (mean ± SD)” value is 62 (6) ^***.

For `O=C(Oc1ccc(-n2cccc2)cc1)[c-]1cccc1.O=C(Oc1ccc(-n2cccc2)cc1)[c-]1cccc1.[Fe+2]` [Fc-(CO2-Ph-4-Py)2, 1,1′-4-(1H-pyrrol-1-yl)phenyl ferrocenedicarboxylate], the IC50 in series [4] (setting [13]) came to 45.5 µM. Also, the IC50 in [5] (setting [13]) is 298 µM. Besides, the IC50 in series [6] (setting [13]) is 189 µM. In [7], this compound came in with an E1/2 of 910 mV, an Epa of 958 mV, an Epc of 862 mV and a ΔE of 96 mV. Further, in series [8], the “ROS production (in words)” value is listed as “significant increase”. Moreover, in series [9], the “Micronucleus (MNi) (mean ± SD)” value is listed as 15 (1) ^**, the “increase in micronucleus forming activity compared to control (untreated cells)” value (from here on “increase … (untreated cells)”) is on record as “up to 5 fold” and the “increase in micronucleus-forming activity” value was “up to 5 fold”. Moreover, in series [3] (0.1 μM), the “% Binucleated cells (Mitotic rate)” value is given as 18 (7) ^* %. In [3] (1 μM), the “% Binucleated cells (Mitotic rate)” value is recorded as 33 (13) ^* %. For the same compound, the “% Binucleated cells (Mitotic rate)” value in series [3] (10 μM) is reported as 25 (6) ^* %.

Take `O=C(Oc1ccc(-n2cccc2)cc1)[c-]1cccc1.[Fe+2].c1cc[cH-]c1` [Fc-CO2-Ph-4-Py, 4-(1H-pyrrol-1-yl)phenyl ferrocenecarboxylate]: the “anti-proliferative activity (in words)” value in series [1] (hormone-dependent breast cancer cell line MCF-7) and in series [10] (non-tumorigenic human breast epithelial cell line MCF-10A) was “high anti-proliferative activity” each time.

`Oc1ccc(-n2cccc2)cc1` [4-(1H-pyrrol-1yl)phenol]: the IC50 came out at 249 µM in series [4] (Homo sapiens, MCF7, 72 h); 553 µM in series [5] (Homo sapiens, MCF-10A, 72 h); 211 µM in series [6] (Homo sapiens, HT-29, 72 h).

As for `C[C@]12CC[C@@H]3c4ccc(OC(=O)[c-]5cccc5)cc4CC[C@H]3[C@@H]1CC[C@@H]2O.[Fe+2].c1cc[cH-]c1` [Fc-CO2-estradiol, ferrocenoyl 17β-hydroxy-estra-1,3,5(10)-trien-3-olate], the half-maximal inhibitory concentration (IC50) in series [5] (setting [13]) is 119 µM. Also, the “ROS production (in words)” value in series [8] was “significant increase”. Also, the IC50 in [1] is 9 µM. Also, the IC50 in [2] is 24.4 µM. For the same compound, in [11] (setting [14]), the E1/2 is on record as 756 mV, the Epa is recorded as 801 mV, the Epc was 711 mV and the ΔE is 90 mV. Also, in series [3] (0.01 μM), the “% Binucleated cells (Mitotic rate)” value is 33 (2) ^* % and the “increase … (untreated cells)” value is 3 fold. Moreover, in series [3] (0.1 μM), the “% Binucleated cells (Mitotic rate)” value is given as 39 (9) ^* %, the “Micronucleus (MNi) (mean ± SD)” value worked out at 25 and the “increase … (untreated cells)” value worked out at 4 fold. Further, in series [3] (1 μM), the “% Binucleated cells (Mitotic rate)” value was 34 (9) ^* %, the “Micronucleus (MNi) (mean ± SD)” value is recorded as 29 and the “increase … (untreated cells)” value was 4 fold. In addition, the “increase in micronucleus-forming activity” value in series [3] (concentration near IC50, MCF-7) is “up to 4 fold”.

For the compound `O=C(O)[c-]1cccc1.O=C(O)[c-]1cccc1.[Fe+2]` [1-1′ferrocenedicarboxilic acid], the IC50 in series [6] (setting [13]) came to 410 µM.

In the case of `C[C@]12CC[C@@H]3c4ccc(O)cc4CC[C@H]3[C@@H]1CC[C@@H]2O` [β-estradiol], the “increase in the micronucleus-forming activity” value in [12] is given as 3 fold.

With `[Fe+2].c1cc[cH-]c1.c1cc[cH-]c1` [Fc/Fc^+, ferrocene], in series [7], the E1/2 is listed as 454 mV, the Epa is 494 mV, the Epc is reported as 414 mV and the ΔE came to 80 mV.

As to `O=C(O)Cc1ccc[cH-]1.[Fe+2].c1cc[cH-]c1` [Ferroceneacetic acid], the half-maximal inhibitory concentration (IC50) in series [4] (setting [13]) stood at 590 µM; in series [5] (setting [13]), 86 µM; in series [6] (setting [13]), 253 µM.

Take `O=C(Oc1ccc(Br)cc1)[c-]1cccc1.[Fe+2].c1cc[cH-]c1` [Fc-CO2-Ph-4-Br, 4-bromophenyl ferrocenecarboxylate]: in series [1], the IC50 was 9.2 µM. In addition, the half-inhibitory concentration (IC50) in series [10] (read-out: IC50, MCF-10A, MTT assay, 72 h drug exposure) was 353 µM. Besides, the IC50 in series [2] was 24 µM. Moreover, in [11] (setting [15]), the E1/2 is 532 mV, the Epa was 580 mV, the Epc is 484 mV and the ΔE is given as 96 mV.
